Converted amounts (≈) assume the structure as drawn. The source made the active and inactive calls. The rule behind the calls is not given here.

Assay [1] concerns Human rhinovirus sp. Briefly: In vitro concentration required to inhibit 80 percent of human rhinovirus 15 serotypes was determined by TCID50 assay. In kind it is functional. In a few lines: (§1)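 HeLa monolayers were infected with a virus dilution giving 80-100% CPE in 3 days without drug. Compound was serially diluted in 10 2-fold steps onto the infected cells and incubated 3 days at 33 °C in 2.5% CO2. Cells were fixed with 5% glutaraldehyde and stained with 0.25% crystal violet.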

The test system of assay [2] is Human rhinovirus sp. Briefly: In vitro concentration required to inhibit 80 percent of human rhinovirus 15 serotypes was determined by TCID50 assay;c= inactive against majority of serotypes. In kind it is functional, organism-based. In a few lines: as §1
The subject of assay [3] is Human rhinovirus sp. Briefly: In vitro concentration required to inhibit 80 percent of human rhinovirus 15 serotypes was determined by TCID50 assay;c inactive against majority of serotypes. It is filed as functional, organism-based. In a few lines:
as §1

Assay [4] has as its system Human rhinovirus sp. Description: In vitro concentration required to inhibit 80 percent of human rhinovirus 54 serotypes was determined by TCID50 assay. In kind it is functional.

Turning to `CSCc1cc(CCCOc2c(C)cc(-c3noc(C)n3)cc2C)on1`, in the assay on Human rhinovirus sp. [1], the MIC80 was found to be 0.32 µM (≈ 0.12 µg/mL). With `Cc1cc(CCCOc2c(C)cc(-c3ncon3)cc2C)on1`, the MIC80 entry in the assay with Human rhinovirus sp. [2] is “inactive”. On to `Cc1nc(-c2cc(C)c(OCCCc3cc(CCO)no3)c(C)c2)no1`, for which, in the assay with Human rhinovirus sp. [1], the MIC80 was 1.5 µM (≈ 0.536 µg/mL). Consider `CC(=O)Nc1nc(-c2cc(C)c(OCCCc3cc(C)no3)c(C)c2)no1`, for which the MIC80 entry with Human rhinovirus sp. [3] was “inactive”. In turn, `COCCc1cc(CCCOc2c(C)cc(-c3noc(C)n3)cc2C)on1` returned an MIC80 with Human rhinovirus sp. [1] of 0.24 µM (≈ 0.0891 µg/mL).

In the assay on Human rhinovirus sp. [1], `CCOCc1cc(CCCOc2c(C)cc(-c3noc(C)n3)cc2C)on1` had an MIC80 of 0.19 µM (≈ 0.0706 µg/mL). `Cc1cc(CCCOc2c(C)cc(-c3noc(S)n3)cc2C)on1`: in the assay with Human rhinovirus sp. [3], the MIC80 result was “inactive”. On the same count and under the same terms, with `Cc1cc(CCCOc2c(C)cc(-c3noc(N)n3)cc2C)on1` the entry was “inactive”. In the assay on Human rhinovirus sp. [1], `Cc1cc(CCCCCOc2c(Cl)cc(C3=NCCO3)cc2Cl)on1` [WIN-54954] gave an MIC80 of 0.9 µM (≈ 0.345 µg/mL). Same read-out and setting: under `Cc1cc(CCCOc2c(C)cc(-c3noc(C(C)C)n3)cc2C)on1` stands 0.93 µM (≈ 0.331 µg/mL). Consider `Cc1cc(CCCOc2c(C)cc(-c3noc(O)n3)cc2C)on1`, for which the MIC80 entry in the assay on Human rhinovirus sp. [2] was “inactive”. `Cc1nc(-c2cc(C)c(OCCCc3cc(CS(C)(=O)=O)no3)c(C)c2)no1` registered an MIC80 against Human rhinovirus sp. [1] of 0.77 µM (≈ 0.312 µg/mL). `CCOc1nc(-c2cc(C)c(OCCCc3cc(C)no3)c(C)c2)no1` displayed an MIC80 in the assay with Human rhinovirus sp. [1] of 0.23 µM (≈ 0.0822 µg/mL). Same read-out and setting: with `Cc1cc(CCCOc2c(C)cc(-c3nnc(C)o3)cc2C)on1` the figure was 3.7 µM (≈ 1.21 µg/mL).

`Cc1cc(CCCOc2c(C)cc(-c3noc(C(C)O)n3)cc2C)on1` (centres undefined): in the assay with Human rhinovirus sp. [2], the MIC80 result is “inactive”.

The compound `Cc1cc(CCCOc2c(C)cc(-c3nnn(C)n3)cc2C)on1` gave an MIC80 in the assay on Human rhinovirus sp. [1] of 0.71 µM (≈ 0.232 µg/mL). Take `COCc1cc(CCCOc2c(C)cc(-c3noc(C)n3)cc2C)on1`: the values for the MIC80 in the assay with Human rhinovirus sp. [1] and in the assay on Human rhinovirus sp. [4] were 0.22 µM (≈ 0.0786 µg/mL) and 0.45 µM (≈ 0.161 µg/mL), respectively. The corresponding values for `COCc1cc(CCCOc2c(Cl)cc(-c3noc(C)n3)cc2Cl)on1` are 0.18 µM (≈ 0.0717 µg/mL) and 0.19 µM (≈ 0.0757 µg/mL).

The compound `CCc1cc(CCCOc2c(C)cc(-c3noc(C)n3)cc2C)on1` gave an MIC80 against Human rhinovirus sp. [1] of 0.26 µM (≈ 0.0888 µg/mL). Same read-out and setting: under `CNc1nc(-c2cc(C)c(OCCCc3cc(C)no3)c(C)c2)no1` stands 0.95 µM (≈ 0.325 µg/mL); under `CCc1nc(-c2cc(C)c(OCCCc3cc(C)no3)c(C)c2)no1`, 0.32 µM (≈ 0.109 µg/mL). Still for that read-out and setting: with `COc1nc(-c2cc(C)c(OCCCc3cc(C)no3)c(C)c2)no1` the figure was 0.39 µM (≈ 0.134 µg/mL); with `CCc1cc(CCCOc2c(C)cc(-c3noc(CC)n3)cc2C)on1`, 0.4 µM (≈ 0.142 µg/mL). In the case of `Cc1cc(CCCOc2c(Cl)cc(-c3noc(C)n3)cc2Cl)on1`, the figures for the MIC80 in the assay on Human rhinovirus sp. [1] and against Human rhinovirus sp. [4] were 0.19 µM (≈ 0.07 µg/mL) and 0.3 µM (≈ 0.11 µg/mL), respectively. For `CCc1nc(-c2cc(C)c(OCCCc3cc(COC)no3)c(C)c2)no1`, the MIC80 against Human rhinovirus sp. [1] came out at 0.21 µM (≈ 0.078 µg/mL). As for `Cc1cc(CCCOc2c(C)cc(-c3noc(C)n3)cc2C)on1`, the MIC80 was determined as 0.26 µM (≈ 0.0851 µg/mL) in the assay on Human rhinovirus sp. [1] and 0.3 µM (≈ 0.0982 µg/mL) with Human rhinovirus sp. [4].

In the assay on Human rhinovirus sp. [1], `Cc1nc(-c2cc(C)c(OCCCc3cc(C[S+](C)[O-])no3)c(C)c2)no1` (centres undefined) displayed an MIC80 of 1 µM (≈ 0.389 µg/mL). `Cc1cc(CCCOc2c(C)cc(-c3noc(N(C)C)n3)cc2C)on1` showed an MIC80 against Human rhinovirus sp. [1] of 0.8 µM (≈ 0.285 µg/mL). Same read-out and setting: with `Cc1nc(-c2cc(C)c(OCCCc3cc(CO)no3)c(C)c2)no1` the figure was 0.73 µM (≈ 0.251 µg/mL); with `CCCc1nc(-c2cc(C)c(OCCCc3cc(C)no3)c(C)c2)no1`, 0.79 µM (≈ 0.281 µg/mL); with `Cc1cc(CCCOc2c(C)cc(-c3noc(C4CC4)n3)cc2C)on1`, 0.54 µM (≈ 0.191 µg/mL).

`COCc1nc(-c2cc(C)c(OCCCc3cc(C)no3)c(C)c2)no1` yielded an MIC80 against Human rhinovirus sp. [1] of 0.43 µM (≈ 0.154 µg/mL).

The compound `Cc1cc(CCCOc2c(C)cc(-c3noc(CO)n3)cc2C)on1` registered an MIC80 in the assay with Human rhinovirus sp. [1] of 3.6 µM (≈ 1.24 µg/mL).

For `CCc1cc(CCCOc2c(Cl)cc(-c3noc(C)n3)cc2Cl)on1`, the MIC80 worked out at 0.22 µM (≈ 0.0841 µg/mL) against Human rhinovirus sp. [1] and 0.23 µM (≈ 0.0879 µg/mL) with Human rhinovirus sp. [4]. `CCc1cc(CCCOc2c(C)cc(-c3ncon3)cc2C)on1`: the MIC80 with Human rhinovirus sp. [1] was determined as 3.2 µM (≈ 1.05 µg/mL).

Consider `CCCc1cc(CCCOc2c(C)cc(-c3noc(C)n3)cc2C)on1`, for which the MIC80 in the assay on Human rhinovirus sp. [1] came out at 0.21 µM (≈ 0.0746 µg/mL); against Human rhinovirus sp. [4], 0.26 µM (≈ 0.0924 µg/mL). On to `Cc1cc(CCCOc2c(C)cc(-c3nc(C)no3)cc2C)on1`, for which the MIC80 against Human rhinovirus sp. [1] was 0.73 µM (≈ 0.239 µg/mL).

`Cc1nc(-c2cc(C)c(OCCCc3cc(C4CC4)no3)c(C)c2)no1`: the MIC80 against Human rhinovirus sp. [1] was determined as 0.2 µM (≈ 0.0707 µg/mL).

The values are drawn from ChEMBL document CHEMBL1127597, “Oxadiazoles as ester bioisosteric replacements in compounds related to disoxaril. Antirhinovirus activity” (1994).
